# The source made the active and inactive calls. The rule behind the calls is not given here.
# Tests used:
# [1] = Binding affinity to P-gp at 0.5 uM after 30 mins by spectrophotometry
# Summary of the method: (§1)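 P-gp vesicles from DC-3F/ADX MDR cells; basal MgATP hydrolysis measured by PK/LDH-coupled NADH oxidation (PEP, NADH), with non-specific ATPase inhibitor; vesicles 5 min at 37 °C, compound added (final 0.05, 0.5, 5 µM) 5 min, MgATP then 20 min at 37 °C; A340 read twice 20 min apart; triplicate; verapamil, vinblastine, progesterone references.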
# [2] = Binding affinity to P-gp at 0.05 uM after 30 mins by spectrophotometry; summary of the method: as §1
# [3] = Binding affinity to P-gp at 5 uM after 30 mins by spectrophotometry; summary of the method: as §1
# ATP = assay: Binding affinity to ATP at 50 uM in HEPES buffer of pH 7.2 by spectrophotometry
# Summary of the method: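 UV-vis titration: compound held constant at 50 µM in HEPES pH 7.2, titrated with NaATP (from 10^-2 M stock) over 0–3 equiv; absorbance change followed; binding constant from Benesi–Hildebrand plot.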
# [4] = Binding affinity to Mg2+ at 100 uM in HEPES buffer of pH 7.2 by spectrophotometry
# Summary of the method: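 Compound at 10^-4 M in 10^-2 M HEPES pH 7.2 titrated with Mg²⁺ (0–0.5 × 10^-4 M); absorbance changes at 270–310, 390–415 and 320–340 nm monitored; binding constant by Benesi–Hildebrand equation.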
# [5] = Binding affinity to P-gp assessed as increase in basal protein activity at 0.05 uM after 30 mins by spectrophotometry; summary of the method: as §1
# [6] = Binding affinity to P-gp assessed as increase in basal protein activity at 5 uM after 30 mins by spectrophotometry; summary of the method: as §1
# [7] = Binding affinity to P-gp assessed as increase in basal protein activity at 0.5 uM after 30 mins by spectrophotometry; summary of the method: as §1
# Candida albicans [8] = assay: Antifungal activity at Candida albicans CAI4 after 48 hrs by ELISA; type: functional; conditions: CAI4, 48 h
# Summary of the method: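 Broth microdilution; CAI4 streaked on YEPD, 30 °C 24 h; compounds serially diluted twofold in YEPD, solvent diluted alongside; growth control column; 30 °C 48 h; OD600 on plate reader; MIC80 = concentration giving 80% growth inhibition vs no-compound growth.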
# [9] = molecular target: Multidrug resistance protein CDR1 (Candida albicans) (UniProt P43071); assay: Modulation of CDR1-mediated rhodamine 6G accumulation in Candida albicans CAI4 assessed as inhibition of fungal growth at 800 ug/ml after 48 hrs by spot assay
# Summary of the method: (§2)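 Spot assay: CAI4 grown in YEPD at 30 °C (16 h primary, 5 h secondary), diluted in 0.9% saline and spotted as 10⁵–10⁰ cells on YEPD agar containing compound plus R6G; solvent (MeOH/DMSO 1:1) and YEPD-only control plates; growth scored after 48 h at 30 °C.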
# Candida albicans [10] = assay: Effect of membrane integrity of Candida albicans CAI4 at 800 ug/ml after 48 hrs by spot assay in presence of 300 ug/ml calcofluor white; type: functional, organism-based
# Summary of the method: (§3)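 Spot assay on YEPD-agar plates containing compound (with Congo red or calcofluor white where applicable); solvent (MeOH/DMSO 1:1) and YEPD-only control plates; CAI4 primary culture 16 h, secondary 5 h at 30 °C from 4% inoculum, diluted in 0.9% saline; 10⁵ to 10⁰ cells spotted; 30 °C 48 h, growth scored.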
# [11] = molecular target: Multidrug resistance protein CDR1 (Candida albicans) (UniProt P43071); assay: Modulation of CDR1-mediated rhodamine 6G accumulation in Candida albicans CAI4 assessed as increase in R6G influx at 800 ug/ml after 180 mins by spectrofluorimetry
# Summary of the method: (§4)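 C. albicans CAI4 secondary culture (YEPD, 30 °C, ~5 h) washed in PBS, 2% suspension in PBS with 2 mM 2-deoxyglucose rocked 2 h; compound added at 800 µg/ml (MeOH/DMSO 1:1 solvent control), then R6G; aliquots over 0–180 min centrifuged, R6G left in supernatant measured as OD527.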
# Candida albicans [12] = assay: Antifungal activity at Candida albicans CAI4 assessed as reduction in colony formation at 0.9 mg/ml after 48 hrs by spot assay; type: functional, organism-based; summary of the method: as §3
# [13] = molecular target: Multidrug resistance protein CDR1 (Candida albicans) (UniProt P43071); assay: Inhibition of CDR1-mediated efflux of rhodamine 6G in Candida albicans CAI4 at 800 ug/ml up to 60 mins by spectrofluorimetry in presence of 2 mM 2-deoxyglucose treated for 2 hrs before compound addition
# Summary of the method: (§5)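 C. albicans CAI4 secondary culture (YEPD, 30 °C, ~5 h) washed in PBS, 2% cell suspension de-energised with 2 mM 2-deoxyglucose on rocker 2 h; R6G loaded, cells pelleted, washed, resuspended in PBS with or without 2% glucose; compound at 800 µg/ml with MeOH/DMSO 1:1 solvent control; supernatant R6G fluorescence read (ex 529, em 553 nm) over time.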
# Candida albicans [14] = assay: Antifungal activity at Candida albicans CAI4 assessed as inhibition of fungal growth at 0.9 mg/ml after 48 hrs by spot assay; type: functional, organism-based; summary of the method: as §3
# Candida albicans [15] = assay: Antifungal activity at Candida albicans CAI4 assessed as reduction in colony formation at 1 mg/ml after 48 hrs by spot assay; type: functional, organism-based; summary of the method: as §3
# Candida albicans [16] = assay: Antifungal activity at Candida albicans CAI4 assessed as inhibition of fungal growth at 1 mg/ml after 48 hrs by spot assay; type: functional, organism-based; summary of the method: as §3
# [17] = molecular target: T1, Multidrug resistance protein CDR2 (Candida albicans (strain SC5314 / ATCC MYA-2876) (Yeast)) (UniProt P78595); assay: Modulation of CDR2-mediated rhodamine 6G accumulation in Candida albicans CAI4 assessed as inhibition of fungal growth at 800 ug/ml after 48 hrs by spot assay; summary of the method: as §2
# T1 sequence (whole entry): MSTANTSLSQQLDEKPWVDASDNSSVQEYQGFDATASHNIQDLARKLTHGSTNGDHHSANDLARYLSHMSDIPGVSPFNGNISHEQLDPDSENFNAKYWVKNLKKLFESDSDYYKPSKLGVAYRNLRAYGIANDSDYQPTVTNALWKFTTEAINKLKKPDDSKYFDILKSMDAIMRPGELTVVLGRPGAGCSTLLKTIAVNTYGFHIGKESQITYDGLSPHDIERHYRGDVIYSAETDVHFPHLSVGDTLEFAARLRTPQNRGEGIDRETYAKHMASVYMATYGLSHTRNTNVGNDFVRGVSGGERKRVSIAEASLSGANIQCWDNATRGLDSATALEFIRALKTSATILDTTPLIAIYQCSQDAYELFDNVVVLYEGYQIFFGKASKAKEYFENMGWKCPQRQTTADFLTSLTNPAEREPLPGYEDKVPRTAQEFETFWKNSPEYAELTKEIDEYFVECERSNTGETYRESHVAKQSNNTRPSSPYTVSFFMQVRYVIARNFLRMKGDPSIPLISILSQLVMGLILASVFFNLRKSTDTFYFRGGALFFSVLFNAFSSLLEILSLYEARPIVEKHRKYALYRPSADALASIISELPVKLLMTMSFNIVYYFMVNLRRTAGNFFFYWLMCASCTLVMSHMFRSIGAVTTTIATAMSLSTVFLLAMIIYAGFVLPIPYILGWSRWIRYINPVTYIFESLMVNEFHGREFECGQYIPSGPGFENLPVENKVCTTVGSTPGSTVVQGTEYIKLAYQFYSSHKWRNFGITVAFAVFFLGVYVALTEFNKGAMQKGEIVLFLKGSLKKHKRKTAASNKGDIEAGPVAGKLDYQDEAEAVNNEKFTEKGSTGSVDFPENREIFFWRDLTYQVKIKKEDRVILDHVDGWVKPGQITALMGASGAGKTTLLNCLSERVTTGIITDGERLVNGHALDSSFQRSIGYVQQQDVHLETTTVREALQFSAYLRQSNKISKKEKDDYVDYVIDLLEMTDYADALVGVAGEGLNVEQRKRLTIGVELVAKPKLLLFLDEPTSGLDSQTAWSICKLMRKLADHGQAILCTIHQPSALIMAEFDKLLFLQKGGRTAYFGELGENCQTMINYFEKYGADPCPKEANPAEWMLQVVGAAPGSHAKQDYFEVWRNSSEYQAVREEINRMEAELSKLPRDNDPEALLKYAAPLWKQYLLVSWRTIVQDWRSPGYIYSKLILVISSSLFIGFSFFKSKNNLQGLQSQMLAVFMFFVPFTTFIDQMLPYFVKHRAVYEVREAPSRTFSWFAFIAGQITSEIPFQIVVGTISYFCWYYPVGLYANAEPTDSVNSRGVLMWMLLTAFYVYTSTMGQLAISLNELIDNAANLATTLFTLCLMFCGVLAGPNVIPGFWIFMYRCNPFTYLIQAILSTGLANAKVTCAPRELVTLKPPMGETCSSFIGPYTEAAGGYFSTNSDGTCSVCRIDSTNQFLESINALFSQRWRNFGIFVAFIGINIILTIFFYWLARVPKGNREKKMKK
# [18] = molecular target: T1, Multidrug resistance protein CDR2 (Candida albicans (strain SC5314 / ATCC MYA-2876) (Yeast)); assay: Modulation of CDR2-mediated rhodamine 6G accumulation in Candida albicans CAI4 assessed as increase in R6G influx at 800 ug/ml after 180 mins by spectrofluorimetry; summary of the method: as §4
# [19] = molecular target: T1, Multidrug resistance protein CDR2 (Candida albicans (strain SC5314 / ATCC MYA-2876) (Yeast)); assay: Inhibition of CDR2-mediated efflux of rhodamine 6G in Candida albicans CAI4 at 800 ug/ml up to 60 mins by spectrofluorimetry in presence of 2 mM 2-deoxyglucose treated for 2 hrs before compound addition; summary of the method: as §5
# Candida albicans [20] = assay: Effect of membrane integrity of Candida albicans CAI4 at 800 ug/ml after 48 hrs by spot assay in presence of 300 ug/ml congo red; type: functional, organism-based; summary of the method: as §3
# [21] = Partition coefficient, log P of the compound; type: physicochemical; conditions: octanol/water
# Multidrug resistance protein CDR1 (Candida albicans), sequence (P43071 whole entry, looked up): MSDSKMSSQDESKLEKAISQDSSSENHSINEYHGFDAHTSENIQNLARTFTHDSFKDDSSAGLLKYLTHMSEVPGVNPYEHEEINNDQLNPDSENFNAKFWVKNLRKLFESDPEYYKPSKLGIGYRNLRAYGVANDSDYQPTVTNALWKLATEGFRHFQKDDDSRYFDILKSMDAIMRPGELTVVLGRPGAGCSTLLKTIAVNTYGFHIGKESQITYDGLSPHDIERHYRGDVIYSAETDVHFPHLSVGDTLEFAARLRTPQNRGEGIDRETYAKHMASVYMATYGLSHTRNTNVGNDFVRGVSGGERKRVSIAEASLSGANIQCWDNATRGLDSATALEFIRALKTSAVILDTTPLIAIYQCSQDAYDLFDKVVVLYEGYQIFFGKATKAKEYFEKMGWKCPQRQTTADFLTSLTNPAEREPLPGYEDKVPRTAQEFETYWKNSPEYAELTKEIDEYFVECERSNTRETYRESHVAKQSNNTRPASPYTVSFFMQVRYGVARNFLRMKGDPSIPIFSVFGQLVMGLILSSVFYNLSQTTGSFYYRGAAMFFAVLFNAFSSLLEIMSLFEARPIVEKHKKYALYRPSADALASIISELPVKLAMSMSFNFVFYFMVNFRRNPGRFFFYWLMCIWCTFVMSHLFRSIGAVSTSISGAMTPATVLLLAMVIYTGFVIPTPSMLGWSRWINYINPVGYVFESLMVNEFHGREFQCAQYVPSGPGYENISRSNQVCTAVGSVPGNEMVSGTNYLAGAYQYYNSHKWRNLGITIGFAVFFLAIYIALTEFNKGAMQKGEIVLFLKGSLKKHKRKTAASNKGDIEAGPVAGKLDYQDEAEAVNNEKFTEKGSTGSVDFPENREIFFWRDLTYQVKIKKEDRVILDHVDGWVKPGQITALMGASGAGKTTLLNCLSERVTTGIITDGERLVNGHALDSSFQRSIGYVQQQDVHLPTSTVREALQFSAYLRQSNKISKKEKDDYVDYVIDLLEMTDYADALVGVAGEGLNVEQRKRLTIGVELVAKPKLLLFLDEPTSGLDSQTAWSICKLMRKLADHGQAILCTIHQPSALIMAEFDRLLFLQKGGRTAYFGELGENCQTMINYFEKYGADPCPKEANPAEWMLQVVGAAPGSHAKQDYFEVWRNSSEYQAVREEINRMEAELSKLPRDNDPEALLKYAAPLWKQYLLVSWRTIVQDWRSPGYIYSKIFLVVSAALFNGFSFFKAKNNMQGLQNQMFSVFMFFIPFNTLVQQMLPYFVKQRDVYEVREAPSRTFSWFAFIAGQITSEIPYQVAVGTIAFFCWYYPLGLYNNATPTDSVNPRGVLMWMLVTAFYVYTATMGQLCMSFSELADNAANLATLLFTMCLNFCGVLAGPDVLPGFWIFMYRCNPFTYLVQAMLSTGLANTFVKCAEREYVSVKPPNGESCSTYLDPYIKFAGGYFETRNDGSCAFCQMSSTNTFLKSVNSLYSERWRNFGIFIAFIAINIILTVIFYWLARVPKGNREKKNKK
Compound,RBA [1],RBA [2],RBA [3],Ka (ATP),Ka [4] [×10⁵ /M],Activity [5] [%],Activity [6] [%],Activity [7] [%],MIC80 (Candida albicans [8]) [µg/mL],other results
CC(=O)[C@H]1CC[C@H]2[C@@H]3CCC4=CC(=O)CC[C@]4(C)[C@H]3CC[C@]12C,1.11,1,1.42,–,–,–,–,–,–,–
CCN(CC)CC(O)Cn1c2ccccc2c(=O)c2cccc(C(=O)O)c21 (stereo unspecified),1.7,1.65,2.12,inactive,7.74,65,112,70,–,–
O=c1c2ccccc2n(CC(O)CN2CCCC2)c2c(Cl)cccc12 (stereo unspecified),–,–,–,6.57 ×10⁵ /M,0.95,–,–,–,> 3000,–
COc1ccc(CCN(C)CCCC(C#N)(c2ccc(OC)c(OC)c2)C(C)C)cc1OC (stereo unspecified),2.01,1.11,2.8,–,–,–,–,–,–,–
CC(C)N(CC(O)Cn1c2ccccc2c(=O)c2cccc(Cl)c21)C(C)C (stereo unspecified),–,–,–,1.42 ×10⁵ /M,2.2,–,–,–,> 3000,–
O=c1c2ccccc2n(CC(O)CN2CCC(N3CCCCC3)CC2)c2c(Cl)cccc12 (stereo unspecified),–,–,–,11 ×10⁵ /M,18.6,–,–,–,> 3000,–
CC(C)N(CC(O)Cn1c2ccccc2c(=O)c2cccc(C(=O)O)c21)C(C)C (stereo unspecified),1.6,1.53,2.05,inactive,2,53,105,60,–,–
CC[C@]1(O)C[C@@H]2CN(CCc3c([nH]c4ccccc34)[C@@](C(=O)OC)(c3cc4c(cc3OC)N(C)[C@H]3[C@@](O)(C(=O)OC)[C@H](OC(C)=O)[C@]5(CC)C=CCN6CC[C@]43[C@@H]65)C2)C1,1.37,0.98,1.21,–,–,–,–,–,–,–
CCN(CC)CC(O)Cn1c2ccccc2c(=O)c2cccc(Cl)c21 (stereo unspecified),–,–,–,7.9 ×10⁵ /M,0.39,–,–,–,1500,–
O=C(O)c1cccc2c(=O)c3ccccc3n(CC(O)CN3CCCC3)c12 (stereo unspecified),1.85,1.6,2,inactive,1.5,60,100,85,781,inhibition [9]: Active; inhibition (Candida albicans [10]): inactive; inhibition [11]: Active; inhibition (Candida albicans [12]): Active; inhibition [13]: Active; inhibition (Candida albicans [14]): inactive; inhibition (Candida albicans [15]): Active; inhibition (Candida albicans [16]): inactive; inhibition [17]: Active; inhibition [18]: Active; inhibition [19]: Active; inhibition (Candida albicans [20]): inactive
O=C(O)c1cccc2c(=O)c3ccccc3n(CC(O)CN3CCCCC3)c12 (stereo unspecified),1.66,1.57,2.44,inactive,19.7,57,144,66,–,–
O=c1c2ccccc2n(CC(O)CN2CCOCC2)c2c(Cl)cccc12 (stereo unspecified),–,–,–,4.08 ×10⁵ /M,17.1,–,–,–,> 3000,–
O=C(O)c1cccc2c(=O)c3ccccc3n(CC(O)CN3CCOCC3)c12 (stereo unspecified),2,1.63,2.66,inactive,3.82,63,166,100,–,logP [21]: 0.6
O=c1c2ccccc2n(CC(O)CN2CCCCC2)c2c(Cl)cccc12 (stereo unspecified),–,–,–,5 ×10⁵ /M,1.48,–,–,–,> 3000,–

# Source: ChEMBL document CHEMBL1166014, “Targeting efflux pumps-In vitro investigations with acridone derivatives and identification of a lead molecule for MDR modulation” (Bioorg Med Chem, 2010)
